Data on one molecule can be found in paper PMC3085951 (Journal of controlled release : official journal of the …, 2011).

This test addresses MT1-160p (Homo sapiens, UniProt P50281). Put plainly: Phage ELISA, apparent Kd of phage-displayed peptide with MT1-160p. Type of test: binding. In a few lines:
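MT1-160p (MT1-MMP residues 160–174) coated at 100 µg/ml in carbonate buffer pH 9.6, 4°C overnight, then blocked with 1% BSA/PBS. Selected phages bound 2 h at 37°C, then PBST washes. Mouse anti-M13 (1:1000) 1 h at 37°C, then HRP goat anti-mouse (1:2500). TMB 30 min at 37°C in the dark, stopped with 2 M H2SO4, A450. Coated wells without phage served as blanks.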

Peptide text beside a SMILES is read from it.

As to `CC(C)C[C@H](NC(=O)[C@H](Cc1ccccc1)NC(=O)[C@@H](NC(=O)[C@H](CCCCN)NC(=O)[C@@H](NC(=O)[C@H](CC(N)=O)NC(=O)[C@H](Cc1c[nH]cn1)NC(=O)[C@H](CC(C)C)NC(=O)[C@H](Cc1c[nH]cn1)NC(=O)[C@H](CCCCN)NC(=O)[C@H](Cc1c[nH]c2ccccc12)NC(=O)[C@@H](N)Cc1c[nH]cn1)[C@@H](C)O)[C@@H](C)O)C(=O)O` [MT1-AF7p] (H-HWKHLHNTKTFL-OH), the Kd turned out to be 0.075 nM.
